Laboratory results as given in ChEMBL document CHEMBL3877253, “Discovery of new hit-molecules targeting Plasmodium falciparum through a global SAR study of the 4-substituted-2-trichloromethylquinazoline antiplasmodial scaffold” (Eur J Med Chem, 2017).

Experiments:
[1] = Selectivity index, ratio of CC50 for human HepG2 cells to IC50 for chloroquine/pyrimethamine/proguanil-resistant Plasmodium falciparum K1 infected in human erythrocytes; assay type: functional
[2] = Cytotoxicity against human HepG2 cells assessed as reduction in cell viability after 72 hrs by MTT assay; assay type: toxicity, cell-based
Method in brief: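 HepG2 hepatocarcinoma cells in RPMI with 10% FBS, L-glutamine, penicillin/streptomycin, 37 °C, 6% CO2. Seeded 5.10^3 cells/well, 24 h attachment, then compounds added from DMSO (final under 0.5% v/v) at various concentrations for 72 h, triplicates. Wells checked microscopically for precipitate. MTT 0.5 mg/mL 2 h, formazan dissolved in DMSO, A570 (ref 630 nm). Viability as % of untreated cells; CC50 from dose–response curve.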

Plasmodium falciparum = test: Antiplasmodial activity against chloroquine/pyrimethamine/proguanil-resistant Plasmodium falciparum K1 infected in human erythrocytes after 72 hrs by SYBR Green 1 dye based fluorescence spectrophotometric method; assay type: functional, cell-based; details: K1, 72 h

SMILES | Ratio CC50/IC50 [1] | CC50 at 72 h [2] | IC50 (Plasmodium falciparum)
C[C@H]1c2cccc(O)c2C(=O)C2=C(O)[C@]3(O)C(=O)C(C(N)=O)=C(O)[C@@H](N(C)C)[C@@H]3[C@@H](O)[C@@H]21.O [DOXYCYCLINE] | 3.3 | – | –
O=C1C(O)=C([C@H]2CC[C@H](c3ccc(Cl)cc3)CC2)C(=O)c2ccccc21 [ATOVAQUONE] | 15600 | > 15.6 µM | 0.001 µM
Clc1ccc(Sc2nc3ccccc3nc2C(Cl)(Cl)Cl)cc1 | 77.2 | 38.6 µM | 0.5 µM
Clc1ccc(Nc2cc(C(Cl)(Cl)Cl)nc3ccccc23)c(Cl)c1 | 9 | 11.7 µM | 1.3 µM
FC(F)(F)c1cccc(Nc2cc(C(Cl)(Cl)Cl)nc3ccccc23)c1 | 5 | 6.5 µM | 1.3 µM
Clc1nc(C(Cl)(Cl)Cl)nc2ccccc12 | >2.3 | > 125 µM | –
